# Measured values gathered from unrelated publications.
# Protocols differ between the studies behind these lines. pIC50: −log10 of the molar value.
# Organism: Enterococcus faecalis
Compound,assay,system,conditions,endpoint,result
CCCCCCCCCCCCCCCc1cc(O)cc(O)c1,microbial growth,ATCC29212,,pIC50,< 3.70
O=C(CCCCc1ccccc1)CP(=O)(O)O,microbial growth,ATCC33186,,MIC,> 200 µg/mL
CCCCCCCCCCCCCCCC(=O)NS(=O)(=O)Oc1ccc(Cl)c(Cl)c1,"microbial growth, broth dilution",ATCC33186,,MIC,0.8 µg/mL
C=C(NC(=O)C(=C)NC(=O)c1csc(C2=N[C@@H]3c4csc(n4)[C@H]4NC(=O)c5csc(n5)[C@H]([C@](C)(O)[C@@H](C)O)NC(=O)[C@H]5CSC(=N5)/C(=C/C)NC(=O)[C@H]([C@@H](C)O)NC(=O)c5csc(n5)[C@]3(CC2)NC(=O)[C@H](C)NC(=O)C(=C)NC(=O)[C@H](C)NC(=O)[C@H]([C@@H](C)CC)N[C@@H]2C=Cc3c([C@H](C)O)cc(nc3[C@H]2O)C(=O)O[C@@H]4C)n1)C(N)=O,microbial growth,VRE,,MIC,0.12 µg/mL
CCCCCCCCCCCCCCCC(=O)CP(=O)(O)O,microbial growth,ATCC33186,,MIC,12.5 µg/mL
CC1(C)S[C@@H]2[C@H](NC(=O)[C@H](N)c3ccccc3)C(=O)N2[C@H]1C(=O)O,"microbial growth, well diffusion",ATCC29212,60000 µg/mL,inhibition zone,26 mm
ONCc1cc(F)cc(F)c1,microbial growth,ATCC19433,8 h,MIC50,< 80 µg/mL
CN[C@H](CC(C)C)C(=O)N[C@H]1C(=O)N[C@@H](CC(N)=O)C(=O)N[C@H]2C(=O)N[C@H]3C(=O)N[C@H](C(=O)N[C@H](C(=O)O)c4cc(O)cc(O)c4-c4cc3ccc4O)[C@H](O)c3ccc(c(Cl)c3)Oc3cc2cc(c3O[C@@H]2O[C@H](CO)[C@@H](O)[C@H](O)[C@H]2O[C@H]2C[C@](C)(N)[C@H](O)[C@H](C)O2)Oc2ccc(cc2Cl)[C@H]1O,microbial killing,,"drug-resistant strain, clinical isolate",MBC,32 µg/mL
CCCCCCCC(=O)CP(=O)(O)O,microbial growth,ATCC33186,,MIC,> 200 µg/mL
CCCCCCCCCCCCCCCC(=O)NS(=O)(=O)OC1CCCCC1,"microbial growth, broth dilution",ATCC33186,,MIC,12.5 µg/mL
CC(C)CCCCCCCCCCCCCCCc1cc(O)cc(O)c1,microbial growth,ATCC29212,,pIC50,4.82
CCCCCCCCCCCCCCCC(=O)NS(=O)(=O)OC1CCOCC1,"microbial growth, broth dilution",ATCC33186,,MIC,25 µg/mL
CC(C)C(C)CCCCCCCCCCCc1cc(O)cc(O)c1 (centres unmarked),microbial growth,ATCC29212,,pIC50,4.88
CCCCCCCC/C=C\CCCCCCCC(=O)C(F)(F)P(=O)(O)O,microbial growth,ATCC33186,,MIC,6.25 µg/mL
